Results as given in article PMC9401513 (Clinical Cancer Research, 2021).
Where a SMILES comes first, the peptide text is derived from it. [ ]: non-standard residue; d: D form. The star is where a group is joined. Dolaproine = CO[C@@H]([C@@H]1CCCN1)[C@@H](C)C(=O)O; Dil = CC[C@H](C)[C@H](NC)[C@@H](CC(=O)O)OC; Doe = c1ccc(C[C@H](N*)c2nccs2)cc1; Aib = CC(C)(N)C(=O)O

Experiments:
CYP3A4 = CYP3A4 (Homo sapiens, UniProt P08684); assay: Drug-drug interaction substudy with multiple-dose fluconazole; format: in vivo; conditions: PF-06647020 co-administered with multiple-dose fluconazole, 11 patients
Chain of CYP3A4 (P08684 whole entry): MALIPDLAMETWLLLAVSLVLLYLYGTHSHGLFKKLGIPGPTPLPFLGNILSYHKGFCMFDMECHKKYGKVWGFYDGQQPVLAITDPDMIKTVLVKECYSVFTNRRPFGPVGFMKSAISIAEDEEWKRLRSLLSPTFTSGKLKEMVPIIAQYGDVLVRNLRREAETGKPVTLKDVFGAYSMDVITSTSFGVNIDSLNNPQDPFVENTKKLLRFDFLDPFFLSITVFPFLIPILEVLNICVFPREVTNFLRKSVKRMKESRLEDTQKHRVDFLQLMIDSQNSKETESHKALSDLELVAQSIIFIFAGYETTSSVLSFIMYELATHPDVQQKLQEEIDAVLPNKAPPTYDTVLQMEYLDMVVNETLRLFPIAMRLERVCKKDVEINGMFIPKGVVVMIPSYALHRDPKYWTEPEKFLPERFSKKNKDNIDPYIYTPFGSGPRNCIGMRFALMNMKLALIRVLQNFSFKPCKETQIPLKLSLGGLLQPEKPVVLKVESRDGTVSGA
Outline: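 Single-dose test ADC was given alone in cycle 1 (reference) and co-administered with multiple-dose fluconazole in cycle 2 (test). Unconjugated payload exposure was measured as dose-normalized AUCinf and Cmax from noncompartmental analysis. Results were expressed as ratios of adjusted geometric means with 90% confidence intervals.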

[1] = Clinical pharmacokinetics; format: in vivo, human; conditions: 0.2 to 3.7 mg/kg every 3 weeks dose levels of PF-06647020

| Molecule | impact of fluconazole co-administration on overall exposure (CYP3A4) | systemic exposure (AUCtau, Cmax) versus dose [1] |
| --- | --- | --- |
| CC[C@H](C)[C@@H]([C@@H](CC(=O)N1CCC[C@H]1[C@H](OC)[C@@H](C)C(=O)N[C@@H](Cc1ccccc1)c1nccs1)OC)N(C)C(=O)[C@@H](NC(=O)C(C)(C)N)C(C)C [PF-06380101, auristatin-0101] (H-[Aib]V[Dil][Dolaproine]-Doe) | did not have a notable impact | – |
| hu6M024: humanized anti-PTK7 mAb (IgG1); total antibody = conjugated or unconjugated mAb (antibody, chains of the INN, looked up, V domains shown) VH: QVQLVQSGPEVKKPGASVKVSCKASGYTFTDYAVHWVRQAPGKRLEWIGVISTYNDYTYNNQDFKGRVTMTRDTSASTAYMELSRLRSEDTAVYYCARGNSYFYALDYWGQGTSVTVSS VL: EIVLTQSPATLSLSPGERATLSCRASESVDSYGKSFMHWYQQKPGQAPRLLIYRASNLESGIPARFSGSGSGTDFTLTISSLEPEDFAVYYCQQSNEDPWTFGGGTKLEIK | did not have a notable impact | generally increased in a dose-related manner |
